The results in this text go back to ChEMBL document CHEMBL1944565, “Exploration of α-aminophosphonate N-derivatives as novel, potent and selective inhibitors of protein tyrosine phosphatases” (Eur J Med Chem, 2012).

Molecules are shown by their SMILES.

Sequence of Tyrosine-protein phosphatase non-receptor type 6 (P29350 whole entry): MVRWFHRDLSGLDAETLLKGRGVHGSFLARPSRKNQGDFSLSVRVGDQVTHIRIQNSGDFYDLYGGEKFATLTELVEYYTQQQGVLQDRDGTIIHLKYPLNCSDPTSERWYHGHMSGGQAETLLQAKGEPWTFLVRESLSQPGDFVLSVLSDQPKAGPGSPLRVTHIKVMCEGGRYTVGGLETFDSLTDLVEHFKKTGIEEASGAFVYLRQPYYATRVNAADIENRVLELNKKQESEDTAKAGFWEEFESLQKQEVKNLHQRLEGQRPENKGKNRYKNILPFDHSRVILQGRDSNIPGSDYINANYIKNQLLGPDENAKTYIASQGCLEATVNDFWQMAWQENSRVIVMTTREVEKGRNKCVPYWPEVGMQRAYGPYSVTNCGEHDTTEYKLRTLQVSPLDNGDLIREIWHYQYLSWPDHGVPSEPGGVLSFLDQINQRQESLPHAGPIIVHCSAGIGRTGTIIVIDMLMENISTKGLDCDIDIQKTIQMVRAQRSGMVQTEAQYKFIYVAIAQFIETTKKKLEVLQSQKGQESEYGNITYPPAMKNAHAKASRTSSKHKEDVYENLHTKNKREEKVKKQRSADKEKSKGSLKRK

The target in one assay is T1, Tyrosine-protein phosphatase non-receptor type 1 (Homo sapiens, UniProt P18031).
T1 sequence (P18031 whole entry): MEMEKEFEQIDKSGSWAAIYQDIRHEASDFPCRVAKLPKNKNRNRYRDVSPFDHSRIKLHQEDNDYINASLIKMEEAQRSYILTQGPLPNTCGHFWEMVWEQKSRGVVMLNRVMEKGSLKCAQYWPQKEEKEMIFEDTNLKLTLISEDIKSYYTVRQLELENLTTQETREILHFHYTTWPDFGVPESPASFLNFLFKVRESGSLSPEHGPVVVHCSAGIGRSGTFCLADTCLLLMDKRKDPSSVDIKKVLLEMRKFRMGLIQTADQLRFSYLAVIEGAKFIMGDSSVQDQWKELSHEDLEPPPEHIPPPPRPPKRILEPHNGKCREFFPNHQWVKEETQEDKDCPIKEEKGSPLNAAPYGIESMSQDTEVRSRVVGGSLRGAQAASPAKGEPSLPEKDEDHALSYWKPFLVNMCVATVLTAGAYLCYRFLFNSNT
As to the kind of experiment: Inhibition of human PTP1B using p-nitrophenol phosphate as substrate incubated for 35 mins prior to substrate addition measured after 30 mins by spectrophotometry. The method in brief: (§1)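 Recombinant human phosphatase, expressed and purified, in 20 mM MOPS pH 7.2 with 50 mM NaCl. Preincubated with inhibitor at various concentrations for 35 min at 37 °C. p-NPP (0.1 M stock) added and reaction run about 30 min, then stopped with 2 M NaOH.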
In turn, `CCOP(=O)(OCC)[C@H](Nc1ccccc1Cl)c1ccccc1O` came in with an IC50 of 137 µM.

Consider `CCOP(=O)(O)C(N[C@@H](Cc1ccc(O)cc1)C(=O)O)c1ccccc1O` (stereo partly specified), for which the IC50 was > 10000 µM.

Turning to `CCOP(=O)(O)C(N[C@@H](Cc1cnc[nH]1)C(=O)O)c1ccccc1O` (stereo partly specified), the IC50 came out at 334 µM.

For `CCOP(=O)(O)C(N[C@@H](CO)C(=O)O)c1ccccc1O` (stereo partly specified), the IC50 turned out to be 135 µM.

With `CCOP(=O)(O)C(N[C@@H](C)C(=O)O)c1ccccc1O` (stereo partly specified), the IC50 is > 10000 µM.

In the case of `CCOP(=O)(O)C(NCC(=O)O)c1ccccc1O` (stereo unspecified), the half-maximal inhibitory concentration (IC50) was > 10000 µM.

`CCOP(=O)(OCC)[C@H](Nc1ccc([N+](=O)[O-])cc1)c1ccccc1O` returned a half-inhibitory concentration (IC50) of 217 µM.

For the compound `CCOP(=O)(O)C(NCCNC(c1ccccc1O)P(=O)(O)OCC)c1ccccc1O` (stereo unspecified), the IC50 was > 10000 µM.

The target of a further assay is T2, Tyrosine-protein phosphatase non-receptor type 2 (Homo sapiens, UniProt P17706).
T2 sequence (P17706 whole entry): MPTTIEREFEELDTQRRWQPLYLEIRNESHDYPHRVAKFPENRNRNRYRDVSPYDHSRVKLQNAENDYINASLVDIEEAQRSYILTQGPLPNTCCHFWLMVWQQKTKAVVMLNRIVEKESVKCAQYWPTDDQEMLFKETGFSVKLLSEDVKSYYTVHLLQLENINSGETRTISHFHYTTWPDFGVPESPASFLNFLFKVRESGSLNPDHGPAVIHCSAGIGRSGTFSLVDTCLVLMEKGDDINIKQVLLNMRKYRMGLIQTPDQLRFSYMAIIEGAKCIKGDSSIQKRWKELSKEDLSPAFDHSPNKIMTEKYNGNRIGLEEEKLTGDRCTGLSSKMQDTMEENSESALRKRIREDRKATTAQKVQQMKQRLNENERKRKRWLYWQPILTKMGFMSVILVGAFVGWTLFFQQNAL
The assay can be described thus: Inhibition of human TCPTP using p-nitrophenol phosphate as substrate incubated for 35 mins prior to substrate addition measured after 30 mins by spectrophotometry. The method in brief:
as §1
Turning to `CCOP(=O)(OCC)[C@H](Nc1ccccc1Cl)c1ccccc1O`, the IC50 was 178 µM.

Turning to `CCOP(=O)(O)C(N[C@@H](Cc1ccc(O)cc1)C(=O)O)c1ccccc1O` (stereo partly specified), the IC50 was > 10000 µM.

Turning to `CCOP(=O)(O)C(N[C@@H](Cc1cnc[nH]1)C(=O)O)c1ccccc1O` (stereo partly specified), the midpoint of inhibition, the IC50, lay at 178 µM.

`CCOP(=O)(O)C(N[C@@H](CO)C(=O)O)c1ccccc1O` (stereo partly specified) yielded an IC50 of 123 µM. The IC50 values of the last two compounds are within 1.5-fold of each other.

As for `CCOP(=O)(O)C(N[C@@H](C)C(=O)O)c1ccccc1O` (stereo partly specified), the IC50 was > 10000 µM.

`CCOP(=O)(O)C(NCC(=O)O)c1ccccc1O` (stereo unspecified): the 50% inhibitory concentration (IC50) is > 10000 µM.

For `CCOP(=O)(OCC)[C@H](Nc1ccc([N+](=O)[O-])cc1)c1ccccc1O`, half-maximal inhibition (IC50) was put at 239 µM.

For `CCOP(=O)(O)C(NCCNC(c1ccccc1O)P(=O)(O)OCC)c1ccccc1O` (stereo unspecified), the IC50 was > 10000 µM.

The next assay addresses T3, Tyrosine-protein phosphatase non-receptor type 9 (Homo sapiens, UniProt P43378).
T3 sequence (P43378 whole entry): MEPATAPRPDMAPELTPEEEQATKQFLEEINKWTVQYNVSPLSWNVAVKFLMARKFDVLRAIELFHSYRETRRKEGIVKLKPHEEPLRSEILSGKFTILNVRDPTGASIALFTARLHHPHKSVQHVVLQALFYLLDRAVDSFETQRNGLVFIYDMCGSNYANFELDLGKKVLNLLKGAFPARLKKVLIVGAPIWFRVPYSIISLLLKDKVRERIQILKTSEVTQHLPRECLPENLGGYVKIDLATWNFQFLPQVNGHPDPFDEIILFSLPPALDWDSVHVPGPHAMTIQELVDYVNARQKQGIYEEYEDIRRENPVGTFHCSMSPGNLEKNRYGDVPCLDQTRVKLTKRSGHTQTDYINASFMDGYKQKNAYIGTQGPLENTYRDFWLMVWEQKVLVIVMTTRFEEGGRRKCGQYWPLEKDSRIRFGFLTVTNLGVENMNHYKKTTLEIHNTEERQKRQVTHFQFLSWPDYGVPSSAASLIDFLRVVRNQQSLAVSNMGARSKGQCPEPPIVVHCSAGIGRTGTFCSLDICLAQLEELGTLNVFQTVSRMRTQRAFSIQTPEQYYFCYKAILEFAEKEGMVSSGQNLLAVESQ
The assay can be described thus: Inhibition of human PTP-MEG2 using p-nitrophenol phosphate as substrate incubated for 35 mins prior to substrate addition measured after 30 mins by spectrophotometry. The method in brief: as §1
In turn, `CCOP(=O)(OCC)[C@H](Nc1ccccc1Cl)c1ccccc1O` displayed an IC50 of 146 µM.

Consider `CCOP(=O)(O)C(N[C@@H](Cc1ccc(O)cc1)C(=O)O)c1ccccc1O` (stereo partly specified), for which the IC50 was > 10000 µM.

With `CCOP(=O)(O)C(N[C@@H](Cc1cnc[nH]1)C(=O)O)c1ccccc1O` (stereo partly specified), the IC50 is > 10000 µM.

On to `CCOP(=O)(O)C(N[C@@H](CO)C(=O)O)c1ccccc1O` (stereo partly specified), for which inhibition was half-maximal at 68.6 µM (IC50).

`CCOP(=O)(O)C(N[C@@H](C)C(=O)O)c1ccccc1O` (stereo partly specified): the IC50 is > 10000 µM.

In the case of `CCOP(=O)(O)C(NCC(=O)O)c1ccccc1O` (stereo unspecified), the IC50 is > 10000 µM.

`CCOP(=O)(OCC)[C@H](Nc1ccc([N+](=O)[O-])cc1)c1ccccc1O` displayed an IC50 of 291 µM.

Regarding `CCOP(=O)(O)C(NCCNC(c1ccccc1O)P(=O)(O)OCC)c1ccccc1O` (stereo unspecified), the IC50 is > 10000 µM.

The next assay has as its target Tyrosine-protein phosphatase non-receptor type 6 (Homo sapiens, UniProt P29350). The assay can be described thus: Inhibition of human SHP1 using p-nitrophenol phosphate as substrate incubated for 35 mins prior to substrate addition measured after 30 mins by spectrophotometry. The method in brief:
as §1
With `CCOP(=O)(OCC)[C@H](Nc1ccccc1Cl)c1ccccc1O`, the IC50 is > 10 mM.

In the case of `CCOP(=O)(O)C(N[C@@H](Cc1ccc(O)cc1)C(=O)O)c1ccccc1O` (stereo partly specified), the concentration for half-maximal inhibition (IC50) is > 10 mM.

Turning to `CCOP(=O)(O)C(N[C@@H](Cc1cnc[nH]1)C(=O)O)c1ccccc1O` (stereo partly specified), the IC50 amounted to 0.167 mM.

`CCOP(=O)(O)C(N[C@@H](CO)C(=O)O)c1ccccc1O` (stereo partly specified) returned an IC50 of 0.129 mM.

Take `CCOP(=O)(O)C(N[C@@H](C)C(=O)O)c1ccccc1O` (stereo partly specified): the 50% inhibitory concentration (IC50) was > 10 mM.

For the compound `CCOP(=O)(O)C(NCC(=O)O)c1ccccc1O` (stereo unspecified), the IC50 was > 10 mM.

As to `CCOP(=O)(OCC)[C@H](Nc1ccc([N+](=O)[O-])cc1)c1ccccc1O`, the IC50 is > 10 mM.

In the case of `CCOP(=O)(O)C(NCCNC(c1ccccc1O)P(=O)(O)OCC)c1ccccc1O` (stereo unspecified), the IC50 was > 10 mM.

The next assay addresses T4, Tyrosine-protein phosphatase non-receptor type 11 (Homo sapiens, UniProt Q06124).
T4 sequence (Q06124 whole entry): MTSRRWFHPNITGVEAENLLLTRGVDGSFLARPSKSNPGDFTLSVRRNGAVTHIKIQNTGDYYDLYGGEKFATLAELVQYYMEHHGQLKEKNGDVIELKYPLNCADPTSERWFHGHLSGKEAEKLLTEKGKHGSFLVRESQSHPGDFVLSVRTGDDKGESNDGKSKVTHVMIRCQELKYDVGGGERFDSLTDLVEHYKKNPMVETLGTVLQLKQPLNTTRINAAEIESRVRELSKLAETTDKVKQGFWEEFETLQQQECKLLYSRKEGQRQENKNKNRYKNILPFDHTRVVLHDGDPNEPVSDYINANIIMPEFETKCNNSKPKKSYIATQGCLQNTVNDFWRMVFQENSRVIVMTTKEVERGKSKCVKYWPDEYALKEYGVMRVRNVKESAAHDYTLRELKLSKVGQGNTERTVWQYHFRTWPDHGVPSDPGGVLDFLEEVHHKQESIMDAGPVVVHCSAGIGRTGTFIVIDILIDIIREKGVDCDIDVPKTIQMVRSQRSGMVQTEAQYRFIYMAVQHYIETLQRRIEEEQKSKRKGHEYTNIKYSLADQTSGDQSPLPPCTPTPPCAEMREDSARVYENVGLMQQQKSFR
As to the kind of experiment: Inhibition of human SHP2 using p-nitrophenol phosphate as substrate incubated for 35 mins prior to substrate addition measured after 30 mins by spectrophotometry. Put shortly: as §1
As for `CCOP(=O)(OCC)[C@H](Nc1ccccc1Cl)c1ccccc1O`, the IC50 is > 10 mM.

As to `CCOP(=O)(O)C(N[C@@H](Cc1ccc(O)cc1)C(=O)O)c1ccccc1O` (stereo partly specified), the IC50 was > 10 mM.

`CCOP(=O)(O)C(N[C@@H](Cc1cnc[nH]1)C(=O)O)c1ccccc1O` (stereo partly specified) came in with a 50% inhibitory concentration (IC50) of 0.21 mM.

Regarding `CCOP(=O)(O)C(N[C@@H](CO)C(=O)O)c1ccccc1O` (stereo partly specified), the IC50 was determined as 0.191 mM. The IC50 values of the last two compounds are within 1.5-fold of each other.

Take `CCOP(=O)(O)C(N[C@@H](C)C(=O)O)c1ccccc1O` (stereo partly specified): the 50% inhibitory concentration (IC50) was > 10 mM.

`CCOP(=O)(O)C(NCC(=O)O)c1ccccc1O` (stereo unspecified): the IC50 was > 10 mM.

Regarding `CCOP(=O)(OCC)[C@H](Nc1ccc([N+](=O)[O-])cc1)c1ccccc1O`, the IC50 is > 10 mM.

On to `CCOP(=O)(O)C(NCCNC(c1ccccc1O)P(=O)(O)OCC)c1ccccc1O` (stereo unspecified), for which the IC50 is > 10 mM.

The target of another assay is T5, Tyrosine-protein phosphatase non-receptor type 9 (Homo sapiens) (UniProt P43378).
T5 sequence (whole entry): T3 sequence (P43378 whole entry)
In turn, `CCOP(=O)(O)C(N[C@@H](CO)C(=O)O)c1ccccc1O` (stereo partly specified) returned a Kic of 102 µM.
